Like-named read-outs stand apart in the source and are kept apart here.
Legend:
[1] = target: T1, bovine serum albumin (BSA) (Bos taurus, UniProt P02769); assay: Protein adsorption to micelles: incubation with BSA, DLS and TEM; assay type: physicochemical
How it was run: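 Drug-loaded micelles were incubated with 45 mg/mL bovine serum albumin in 0.01 M PBS (pH 7.4) at 37 °C for 8 h, with BSA alone and micelles alone incubated in PBS as controls. Hydrodynamic size and polydispersity were read by DLS (n = 3, mean ± SD). For TEM, samples settled 20 s on carbon-coated grids and were negatively stained with 2% phosphotungstic acid in PBS, pH 7.0.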

[2] = target: T1, bovine serum albumin (BSA); conditions: ref Liu et al., 2005; cited from earlier work
[3] = tested on: MCF-7 human breast cancer cells; assay: In vitro cytotoxicity, MTT assay; assay type: cell-based; conditions: read-out: mean IC50
How it was run: (§1)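 Cells kept in phenol red-free DMEM with 10% FBS, L-glutamine and antibiotics at 37 °C, 5% CO2, then seeded in 96-well plates. They were exposed to a range of test compound concentrations (free drug in DMSO or micellar formulations) for 24, 48 or 72 h. Next, 0.5 mg/mL MTT for 2 h, absorbance read at 550 nm. Viability expressed as % of untreated control wells.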

[4] = tested on: MDA-MB-231 human breast cancer cells; assay: In vitro cytotoxicity, MTT assay; assay type: cell-based; conditions: read-out: mean IC50
How it was run: as §1

[5] = low solubility and low permeability; cited from earlier work

T1 sequence (P02769 25-607): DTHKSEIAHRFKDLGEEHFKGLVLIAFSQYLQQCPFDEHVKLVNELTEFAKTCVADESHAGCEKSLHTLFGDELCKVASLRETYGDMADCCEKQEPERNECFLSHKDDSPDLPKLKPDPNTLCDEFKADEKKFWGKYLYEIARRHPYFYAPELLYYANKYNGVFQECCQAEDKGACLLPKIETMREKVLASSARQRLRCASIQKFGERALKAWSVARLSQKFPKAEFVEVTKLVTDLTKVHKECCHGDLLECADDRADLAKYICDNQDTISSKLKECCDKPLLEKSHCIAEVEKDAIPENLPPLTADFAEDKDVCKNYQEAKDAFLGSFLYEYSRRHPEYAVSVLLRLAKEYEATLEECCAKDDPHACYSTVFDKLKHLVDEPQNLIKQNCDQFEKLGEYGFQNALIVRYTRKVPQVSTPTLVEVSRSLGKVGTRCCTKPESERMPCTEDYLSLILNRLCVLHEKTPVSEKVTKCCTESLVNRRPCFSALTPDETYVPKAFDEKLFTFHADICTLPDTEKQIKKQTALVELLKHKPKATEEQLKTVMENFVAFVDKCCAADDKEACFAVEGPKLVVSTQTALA

For bovine serum albumin [BSA], the “Size (hydrodynamic)” value ([1]; 8-h incubation at 37 °C in 0.01 M PBS pH 7.4, sample alone) is listed as 8.2 ± 0.1 nm, the Polydispersity ([1]; 8-h incubation at 37 °C in PBS, sample alone) is listed as 0.236 ± 0.019 and the hydrodynamic diameter [2] is listed as 7.9 ± 0.4 nm.
Work on `CC(=O)O[C@H]1C(=O)[C@@]2(C)[C@H]([C@H](OC(=O)c3ccccc3)[C@]3(O)C[C@H](OC(=O)[C@H](O)[C@@H](NC(=O)c4ccccc4)c4ccccc4)C(C)=C1C3(C)C)[C@]1(OC(C)=O)CO[C@@H]1C[C@@H]2O` [Free PTX (in DMSO), Paclitaxel] yielded an IC50 ([3]; MCF7, 24 h) greater than 1000 nM, an IC50 ([3]; MCF7, 48 h) of 384 nM and an IC50 ([3]; MCF7, 72 h) of 297 nM. It also gave an IC50 ([4]; MDA-MB-231, 24 h) of 21.6 nM, an IC50 ([4]; MDA-MB-231, 48 h) of 10.8 nM and an IC50 ([4]; MDA-MB-231, 72 h) of 9.7 nM. The “biopharmaceutical classification system (BCS) class” value [5] was “class IV”.
